Active and inactive are the calls of the source. No cut-off for these calls is given here.
How the values were obtained:
[1] = biological target: T1, Muscarinic acetylcholine receptor M4 (Homo sapiens) (UniProt P08173); test: (§1) Positive allosteric modulation of human M4 receptor expressed in CHO-K1 cells coexpressing Gqi5 assessed as potentiation of acetylcholine-mediated calcium mobilization incubated for 144 secs prior to acetylcholine addition by Fluo-4-AM staining; type: functional, cell-based
T1 sequence (whole entry): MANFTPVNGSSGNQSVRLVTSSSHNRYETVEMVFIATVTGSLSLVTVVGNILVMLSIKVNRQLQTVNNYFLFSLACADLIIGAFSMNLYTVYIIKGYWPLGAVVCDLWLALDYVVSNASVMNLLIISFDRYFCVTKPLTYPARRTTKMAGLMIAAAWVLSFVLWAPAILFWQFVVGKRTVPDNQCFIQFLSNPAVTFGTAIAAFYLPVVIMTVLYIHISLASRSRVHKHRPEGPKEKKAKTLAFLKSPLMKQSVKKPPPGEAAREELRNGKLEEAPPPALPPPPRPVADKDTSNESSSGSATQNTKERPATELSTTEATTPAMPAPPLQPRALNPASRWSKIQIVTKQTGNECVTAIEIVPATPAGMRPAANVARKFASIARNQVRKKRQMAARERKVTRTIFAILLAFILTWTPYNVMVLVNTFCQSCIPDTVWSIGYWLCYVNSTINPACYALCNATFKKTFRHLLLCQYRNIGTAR
Outline: (§2)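 hM4 stably cotransfected with chimeric Gqi5 in CHO-K1 cells. Cells plated overnight at 37 °C, loaded with Fluo-4 AM for 45 min at 37 °C in HBSS/20 mM HEPES/2.5 mM probenecid. Compound pretreated 144 s (0.3% DMSO final), then EC20 ACh, then EC80 ACh 86 s later; kinetic fluorescence at 37 °C.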

[2] = biological target: T1, Muscarinic acetylcholine receptor M4 (Homo sapiens); test: Positive allosteric modulation of human M4 receptor expressed in CHO-K1 cells coexpressing Gqi5 assessed as potentiation of acetylcholine-mediated calcium mobilization incubated for 144 secs prior to acetylcholine addition by Fluo-4-AM staining relative to acetylcholine; type: functional, cell-based
Outline: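 hM4-Gqi5 CHO-K1 cells, plated overnight, loaded with Fluo-4 AM (45 min, 37 °C). Compound (0.3% DMSO final) preincubated 144 s, then ACh EC20 added, and EC80 added 86 s later; 1 mM ACh wells for normalization. Calcium read at 37 °C, normalized to baseline and then to maximal ACh response. EC50 from four-parameter logistic fit; three independent determinations in triplicate.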

[3] = biological target: T2, Muscarinic acetylcholine receptor M4 (Homo sapiens, UniProt P08173); test: as §1; type: functional, cell-based; outline: as §2
T2 sequence (P08173 whole entry): T1 sequence (whole entry)

[4] = Plasma clearance in rat; type: ADME, organism-based

pEC50 [1] | %max [2] [%] | EC50 [3] [µM] | SMILES | other results
inactive |  |  | COc1ccc(C)c2sc(NC(=O)c3ccc(F)c(F)c3)nc12 | 
inactive |  |  | COc1ccc(C)c2sc(NS(=O)(=O)c3ccc(C(F)(F)F)cc3)nc12 | 
inactive |  |  | O=C(Nc1nc2cccnc2s1)c1cccnn1 | 
inactive |  |  | COc1ccc2nc(NC(=O)c3ccncc3)sc2n1 | 
inactive |  |  | COc1ccc(C)c2sc(NC(=O)c3ccc(F)cc3F)nc12 | 
 | 44 | > 10 | COc1ccc(C)c2sc(NC(=O)C3CCCOC3)nc12 (configuration not stated) | 
 | 45 | > 10 | COc1ccc(C)c2sc(NC(=O)C3CCCC3)nc12 | 
 | 38.2 | 1.12 | COc1ccc(C)c2sc(NC(=O)c3cnccn3)nc12 | 
inactive |  |  | COc1ccc(C)c2sc(NS(=O)(=O)c3cccc(Cl)c3)nc12 | 
inactive |  |  | COc1ccc(C)c2sc(NC(=O)c3c(F)cccc3F)nc12 | 
 | 64.1 | > 10 | COc1ccc(C)c2sc(NC(=O)C3CCCCO3)nc12 (configuration not stated) | 
 | 52.2 | > 10 | COc1ccc(C)c2sc(NC(=O)C3CCC3)nc12 | 
inactive |  |  | COc1ccc(C)c2sc(NC(=O)CC3CC3)nc12 | 
inactive |  |  | O=C(Nc1nc2cccnc2s1)C1CCCC1 | 
inactive |  |  | COc1ccc(C)c2sc(NS(=O)(=O)c3cc(C)ccn3)nc12 | 
 | 43.7 | > 10 | COc1ccc(C)c2sc(NC(=O)C3CCCCC3)nc12 | 

Second part, the compound before the results:

SMILES | pEC50 [1] | %max [2] [%] | EC50 [3] [µM] | other results
COc1ccc(C)c2sc(C(=O)NC3CCCCC3)nc12 | inactive |  |  | 
O=C(Nc1nc2cccnc2s1)c1cnccn1 | inactive |  |  | 
COc1ccc(C)c2sc(NS(=O)(=O)c3cccc(C)c3)nc12 | inactive |  |  | 
COc1ccc(C)c2sc(NC(=O)NC3CCC3)nc12 | inactive |  |  | 
COc1ccc(C)c2sc(NC(=O)c3cccnc3)nc12 |  | 37.6 | 2.34 | 
COCC(=O)Nc1nc2c(OC)ccc(C)c2s1 |  | 43.2 | > 10 | 
COc1ccc(C)c2sc(NC(=O)C3=C(C)OCCO3)nc12 | inactive |  |  | 
Cc1cc(OCc2ccncc2)nc2sc(C(=O)NCc3cccc(F)c3F)c(N)c12 |  |  |  | clearance [4]: > 100 mL/min/kg
COc1ccc(C)c2sc(C(=O)NC3CC3)nc12 |  | 35.6 | 7.76 | 
COc1ccc(C)c2sc(NC(=O)CCc3ccccc3)nc12 | inactive |  |  | 
COc1ccc(C)c2sc(NC(=O)C3CC3C)nc12 (configuration not stated) |  | 66.5 | > 10 | 
COc1ccc(C)c2sc(NC(=O)N3CCCCC3)nc12 | inactive |  |  | 
COc1ccc(C)c2sc(NC(=O)NC3CCCC3)nc12 |  | 36.5 | 7.08 | 
COc1ccc(C)c2sc(NC(=O)Nc3ccncc3)nc12 | inactive |  |  | 
COc1ccc(C)c2sc(NC(=O)C3CC3)nc12 |  | 61.5 | > 10 | 
COc1ccc(C)c2sc(NC(=O)NCc3ccncc3)nc12 | inactive |  |  | 
COc1ccc(C)c2sc(C(=O)NCc3ccncc3)nc12 | inactive |  |  | 
COc1ccc(C)c2sc(NC(=O)C3=COCCO3)nc12 |  | 55.7 | 1.82 | 
Cc1nc2sc(C(=O)NCc3ccncc3)c(N)c2c(C)c1Cl |  |  |  | clearance [4]: > 100 mL/min/kg

SMILES | pEC50 [1] | %max [2] [%] | EC50 [3] [µM] | other results
COc1ccc(C)c2sc(NS(=O)(=O)c3cnn(C)c3)nc12 | inactive |  |  | 
COc1ccc(C)c2sc(NC(=O)c3ccc(F)cc3)nc12 | inactive |  |  | 
COc1ccc(C)c2sc(C(=O)Nc3ccc(C)nc3)nc12 | inactive |  |  | 
COc1ccc(C)c2sc(NC(=O)c3cc(F)cc(F)c3)nc12 | inactive |  |  | 
O=C(Nc1nc2cccnc2s1)C1CCC1 | inactive |  |  | 
COc1ccc(CNC(=O)c2sc3nc(C)cc(C)c3c2N)cc1 |  |  |  | clearance [4]: > 100 mL/min/kg
COc1ccc(C)c2sc(NC(=O)c3ccc(C)cc3)nc12 | inactive |  |  | 
COc1ccc(C)c2sc(NC(C)=O)nc12 | inactive |  |  | 
COc1ccc(C)c2sc(NC(=O)CC(C)(C)C)nc12 | inactive |  |  | 
COc1ccc(C)c2sc(NS(=O)(=O)c3ccc(F)cc3F)nc12 | inactive |  |  | 
O=C(Nc1nc2ccccc2s1)C1CCCCO1 (configuration not stated) | inactive |  |  | 
CCCCC1CC1C(=O)Nc1nc2c(OC)ccc(C)c2s1 (configuration not stated) | inactive |  |  | 
COc1ccc(C)c2sc(NC(=O)c3ccco3)nc12 |  | 51.8 | 1.35 | 
COc1ccc(C)c2sc(NS(=O)(=O)c3ccc4occc4c3)nc12 | inactive |  |  | 
COc1cccc2sc(NC(=O)c3ccncc3)nc12 |  | 36.5 | 2.82 | 
COc1ccc(C)c2sc(NC(=O)N3CCCC3)nc12 |  | 43.5 | > 10 | 
COc1ccc(C)c2sc(NC(=O)c3ccccn3)nc12 | inactive |  |  | 
CCCC(=O)Nc1nc2c(OC)ccc(C)c2s1 |  | 52.5 | > 10 | 
COc1ccc(C)c2sc(NC(=O)NC3CC3)nc12 |  | 39.3 | > 10 | 

Source: ChEMBL document CHEMBL2057082, “Discovery of N-(4-methoxy-7-methylbenzo[d]thiazol-2-yl)isonicatinamide, ML293, as a novel, selective and brain penetrant positive allosteric modulator of the muscarinic 4 (M4) receptor” (Bioorg Med Chem Lett, 2012)
